# Measurements from ChEMBL document CHEMBL3751796, “Structure-Based Discovery of Novel Cyclophilin A Inhibitors for the Treatment of Hepatitis C Virus Infections” (J Med Chem, 2015).
# The source made the active and inactive calls. The calls are words filed in the database; no cut-off is given here.
# Experiments:
# [1] = test system: Mus musculus; assay: Toxicity in BALB/c mouse assessed as changes in body weight at 50 mg/kg, iv for 2 weeks; format: organism-based; conditions: in vivo, 336 h
# [2] = Cytotoxicity against HCV genotype 1b Con1 infected human Huh7.5 cells expressing GFP-fused NS5A assessed as reduction in cell viability measured 72 hrs post infection by hoechst 33342 staining based confocal microscopy; parameters: species or system Huh-7
# Summary of the method: (§1)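 Huh7 replicon cells expressing NS5A-GFP seeded at 2 × 10^3/well and left overnight, then given serially diluted compound. At 72 h, fixed in 2% PFA and nuclei stained with Hoechst 33342 (10 μg/mL). Automated confocal imaging: GFP-positive cells give activity, nuclei counts give cytotoxicity. EC50/CC50 from nonlinear regression.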
# [3] = test system: Hepatitis C virus; assay: Antiviral activity against HCV genotype 1b Con1 infected in human Huh7.5 cells assessed as inhibition of NS5B expression at 2 uM by DAPI staining based confocal microscopy; format: functional, organism-based; conditions: Hepacivirus hominis, isolate Con1, Huh-7
# Summary of the method: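 Con1b replicon cells treated at 2 μM. Stained with Alexa red anti-NS5A and Alexa green anti-NS5B antibodies plus DAPI, then imaged by confocal microscopy for colocalization. Images representative of at least three experiments.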
# [4] = Cytotoxicity against BALB/c mouse splenocytes assessed as reduction in cell viability at 1 to 10 uM; format: cell-based; conditions: splenocyte
# [5] = test system: Hepatitis C virus; assay: Antiviral activity against HCV infected in human Huh7.5 cells assessed as inhibition of HCV-specific RNA by qRT-PCR method in presence of IFN-alpha; format: functional, organism-based; conditions: Hepacivirus hominis; Huh-7
# [6] = test system: Hepatitis C virus; assay: Antiviral activity against HCV genotype 1b Con1 infected in human Huh7 cells xenografted in immunodeficient NOD/SCID mouse assessed as inhibition of NS5A expression in liver at 50 mg/kg, ip up to 14 days by Western blot analysis; format: functional, organism-based; conditions: Hepacivirus hominis, isolate Con1, Huh-7
# Summary of the method: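 Liver tissue from NOD/SCID mice engrafted with Huh7 Con1b replicon cells and dosed ip at 50 mg/kg for 14 days (5 per group). NS5A protein read by SDS-PAGE Western blot with chemiluminescence detection.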
# [7] = species on record: Mus musculus; assay: Activation of calcium-dependent calcineurin phosphatase activity in ionomycin-stimulated BALB/c mouse splenocytes assessed as dephosphorylation of NFAT1 at 1 to 10 uM preincubated for 20 hrs followed by ionomycin stimulation measured after 4 hrs by Western blot analysis
# Summary of the method: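 Mouse splenocytes, 2 × 10^6/well, exposed to compound for 20 h at 37 °C, then ionomycin 1 μg/mL for 4 h. Lysed on ice for 10 min and spun at 19 000g. NFAT phosphorylation status in the supernatant read by Western blot with anti-NFATc1 antibody.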
# [8] = test system: Hepatitis C virus; assay: Antiviral activity against HCV genotype 1b Con1 infected in human Huh7.5 cells assessed as stimulation of OAS1 mRNA expression at 2 uM incubated up to 96 hrs by qRT-PCR method; format: functional, organism-based; conditions: Hepacivirus hominis, isolate Con1, Huh-7, TDE = time-dependent effect
# Summary of the method: (§2)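 mRNA measured by SYBR Green qRT-PCR using the 2^−ΔΔCT method, normalized to GAPDH and expressed as fold change vs controls.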
# [9] = molecular target: T1, Peptidyl-prolyl cis-trans isomerase A (Homo sapiens, UniProt P62937); assay: Inhibition of recombinant GST-tagged Cyclophilin A (unknown origin) interaction with HCV GST-tagged NS5B at 2 to 4 uM by GST pulldown assay
# Target sequence in this assay (P62937 whole entry, looked up): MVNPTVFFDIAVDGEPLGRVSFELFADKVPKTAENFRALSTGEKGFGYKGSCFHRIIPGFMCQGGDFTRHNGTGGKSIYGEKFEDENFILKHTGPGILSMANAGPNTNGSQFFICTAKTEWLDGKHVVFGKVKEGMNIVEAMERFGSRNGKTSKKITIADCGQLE
# [10] = Cytotoxicity against HCV infected human Huh7.5 cells assessed as cell death by MTT assay in presence of ribavirin; format: cell-based; conditions: huh-7
# [11] = molecular target: T1, Peptidyl-prolyl cis-trans isomerase A; assay: Inhibition of Cyclophilin A peptidyl-prolyl cis-trans isomerase activity (unknown origin) using Succ-Ala-Leu-Pro-Phe-p-nitroaniline as substrate by enzyme kinetic analysis
# Target sequence in this assay (P62937 whole entry): as the sequence (P62937 whole entry, looked up) above
# [12] = molecular target: T1, Peptidyl-prolyl cis-trans isomerase A; assay: Inhibition of human Cyclophilin A interaction with HCV genotype 1b Con1 NS5A in human Huh7.5 cells at 2 uM by co-immunoprecipitation assay; format: cell-based; conditions: Huh-7
# Target sequence in this assay (P62937 whole entry, looked up): as above
# [13] = test system: Hepatitis C virus; assay: Antiviral activity against HCV infected in human Huh7.5 cells assessed as inhibition of HCV-specific RNA by qRT-PCR method in presence of ribavirin; format: functional, organism-based; conditions: Hepacivirus hominis; Huh-7
# [14] = test system: Hepatitis C virus; assay: Antiviral activity against HCV genotype 1b Con1 infected in human Huh7.5 cells expressing GFP-fused NS5A measured 72 hrs post infection by hoechst 33342 staining based confocal microscopy; format: functional, organism-based, Hepacivirus hominis; conditions: isolate Con1, Huh-7, 72 h; summary of the method: as §1
# [15] = test system: Hepatitis C virus; assay: Antiviral activity against HCV genotype 1b Con1 infected in human Huh7.5 cells assessed as reduction of IL-8 mRNA expression at 2 uM incubated up to 96 hrs by qRT-PCR method; format: functional, organism-based; conditions: Hepacivirus hominis, isolate Con1, Huh-7, TDE = time-dependent effect; summary of the method: as §2
# [16] = test system: Hepatitis C virus; assay: Antiviral activity against HCV genotype 1b Con1 infected in human Huh7.5 cells assessed as upregulation of IFN-alpha mRNA expression incubated up to 96 hrs by qRT-PCR method; format: functional, organism-based; conditions: Hepacivirus hominis; isolate Con1; Huh-7; summary of the method: as §2
# [17] = molecular target: T1, Peptidyl-prolyl cis-trans isomerase A; assay: Inhibition of recombinant GST-tagged Cyclophilin A (unknown origin) interaction with HCV GST-tagged NS5A at 2 to 4 uM by GST pulldown assay
# Target sequence in this assay (P62937 whole entry, looked up): as above
# [18] = test system: Hepatitis C virus; assay: Antiviral activity against HCV genotype 1b Con1 infected in human Huh7.5 cells assessed as inhibition of NS5B expression in membrane fractions at 2 uM by Western blot analysis; format: functional, organism-based; conditions: Hepacivirus hominis, isolate Con1, Huh-7
# Summary of the method: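 Con1b replicon cells treated with 2 μM. Total lysates, and a membrane fraction prepared by hypotonic buffer, dounce homogenization, 220g spin and then 68 000g for 1 h at 4 °C, analyzed by Western blot for NS5A and NS5B.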
# [19] = Cytotoxicity against mock-infected human Huh7.5 cells assessed as reduction in cell viability incubated for 5 hrs by MTT assay; format: cell-based, Huh-7; conditions: mock-infected Huh7.5 cells
# Summary of the method: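 Mock-infected Huh7.5 cells run alongside the JFH1-Luc antiviral assay with 3-fold serial dilutions. Viability read by MTT assay to give CC50.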
# [20] = test system: Hepatitis C virus; assay: Antiviral activity against HCV genotype 1b Con1 infected in human Huh7.5 cells assessed as stimulation of IRF9 mRNA expression at 2 uM incubated up to 96 hrs by qRT-PCR method; format: functional, organism-based; conditions: Hepacivirus hominis, isolate Con1, Huh-7, TDE = time-dependent effect; summary of the method: as §2
# [21] = test system: Hepatitis C virus; assay: Antiviral activity against HCV genotype 1b Con1 infected in human Huh7.5 cells assessed as reduction of IL-8 level at 2 uM incubated up to 96 hrs by ELISA; format: functional, organism-based; conditions: Hepacivirus hominis, isolate Con1, Huh-7, TDE = time-dependent effect
# Summary of the method: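 Con1b replicon cells, 2 × 10^6/well, treated with 2 μM for up to 4 days at 37 °C. Pooled culture media assayed for IL-8 and IFN-α by ELISA.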
# [22] = test system: Hepatitis C virus; assay: Antiviral activity against HCV genotype 1b Con1 infected in human Huh7.5 cells assessed as stimulation of IRF9 expression at 2 uM incubated up to 96 hrs by Western blot analysis; format: functional, organism-based; conditions: Hepacivirus hominis, isolate Con1, Huh-7, TDE = time-dependent effect
# [23] = test system: Hepatitis C virus; assay: Antiviral activity against HCV genotype 1b Con1 infected in human Huh7.5 cells assessed as stimulation of STAT1 expression at 2 uM incubated up to 96 hrs by Western blot analysis; format: functional, organism-based; conditions: Hepacivirus hominis, isolate Con1, Huh-7, TDE = time-dependent effect
# [24] = Cytotoxicity against HCV genotype 2a JFH1 infected human Huh7.5 cells expressing GFP-fused NS5A assessed as reduction in cell viability measured 72 hrs post infection by hoechst 33342 staining based confocal microscopy; parameters: species or system Huh-7
# [25] = Cytotoxicity against HCV infected human Huh7.5 cells assessed as cell death by MTT assay in presence of telaprevir; format: cell-based; conditions: huh-7
smiles,measurement,setting,value
COc1cc(C(C(=O)NC2CCCCC2)N(C(=O)Cc2c[nH]c3ccccc23)c2ccc(C(C)C)cc2)cc(OC)c1OC (stereo not given),Activity,[1],Non-toxic
same,CC50 at 72 h,[2],12.4 µM
same,inhibition,[3],Active
same,Activity,[4],Non-toxic
same,inhibition,[5],Active
same,inhibition,[6],Active
same,Activity,[7],Active
same,Activity,[8],tde
same,inhibition,[9],Active
same,Activity,[10],Non-toxic
same,IC50,[11],0.0055 µM
same,inhibition,[12],Active
same,inhibition,[13],Active
same,EC50,[14],0.73 µM
same,Activity,[15],tde
same,Activity,[16],Active
same,inhibition,[17],Active
same,inhibition,[18],Active
same,CC50 at 5 h,[19],> 100 µM
same,Activity,[20],tde
same,Activity,[21],tde
same,Activity,[22],tde
same,Activity,[23],tde
same,CC50 at 72 h,[24],22.3 µM
same,Activity,[25],Non-toxic
